# From PubChem BioAssay
# Calls of active or inactive are those of the source.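 The calls were made as follows, unless noted: active = growth inhibition above 25% in both replicates, a cutoff set 3 SD above the mean; inconclusive = above 25% in only one replicate; inactive = the rest.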
# Test: S. cerevisiae growth inhibition in permissive medium (OD615), pilot counter-assay for S. cerevisiae lifespan shortening project, permissive growth control (AID 705)
# Details: OD615, 24 h, at 10 µM, hits give high values
# Procedure, shortened: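 assay system = Saccharomyces cerevisiae strain carrying genetically modified DeaD replicative-lifespan system | technique = absorbance (optical density) at 615 nm | buffer or medium = permissive raffinose/galactose medium | timing = cells pre-grown 4 h, then 24 h compound exposure, 30 °C humidified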
row,Compound,growth inhibition
1,CCOc1ccc(N2CC(C(=O)Nc3ccccc3OC)CC2=O)cc1 (stereo not given),-7.43% (inactive)
2,O=C(Cn1ncc2c1-c1ccccc1OC2)N1CCN(c2ccccn2)CC1,-9.33% (inactive)
3,CC1CN(c2c3c(nc4ncnn24)CCCC3)CC(C)O1 (stereo not given),3.17% (inactive)
4,CCOC(=O)C(CC)n1nc(C)n2c(cc3sccc32)c1=O (stereo not given),-5.97% (inactive)
5,CCOC(=O)CN(C(=O)c1ccccc1)c1ccccc1C,-12.9% (inactive)
6,Cc1ccc(-n2ncc3c(N4CCCC(C)C4)ncnc32)c(C)c1 (stereo not given),-2.59% (inactive)
7,CCN1CCN(C(c2cccs2)C(C)NC(=O)c2ccccc2)CC1 (stereo not given),-5.51% (inactive)
8,CC1=C(C(=O)Nc2ccc(F)cc2)C(c2cccc(C)c2)n2nc(CCCO)nc2N1 (stereo not given),-1.56% (inactive)
9,Cc1ccc(-c2noc(CN3C(C)CCCC3C)n2)cc1 (stereo not given),-3.56% (inactive)
10,CC1CCN(C(=O)CSc2nnc(Cc3cc(=O)[nH]c(=O)[nH]3)n2-c2ccc(Cl)cc2)CC1,-17.1% (inactive)
11,Cc1ccccc1-c1nc(CN2CCC(C(=O)N3CCC(C(N)=O)CC3)CC2)c(C)o1,-8.16% (inactive)
12,COc1ccc(C(=O)c2ccc(OC)c(N)c2)cc1N,-20% (inactive)
13,O=C(CC1(O)C(=O)Nc2ccccc21)c1ccc2c(c1)OCO2 (stereo not given),-7.81% (inactive)
14,CCOC(=O)c1[nH]c(C)c(C(=O)NC)c1C,-4.37% (inactive)
15,CN(C1CCCCC1)S(=O)(=O)c1ccc(S(=O)(=O)N2CCN(CCC#N)CC2)cc1,-11.3% (inactive)
16,CC1CCCCC1NC(=O)Cn1ncc2ccccc21 (stereo not given),-12.1% (inactive)
17,CCOC(=O)Cn1c(CCC(=O)O)ccc1-c1ccc(F)cc1,-9.79% (inactive)
18,CCCc1cc(C(=O)Nc2ccc(C(C)=O)cc2)no1,-0.51% (inactive)
19,CCOC(=O)CN1C(=O)C(=O)c2cccc(C)c21,0.235% (inactive)
20,CCOc1ccc(NC(=O)C(C)Sc2nnc(C)n2C)cc1 (stereo not given),-3.46% (inactive)

row,Compound,growth inhibition
1,COc1cccc(CNC(=O)Cn2c(=O)oc3ccccc32)c1OC,-9.48% (inactive)
2,Oc1c(C(c2ccccc2)N2CCc3ccccc3C2)sc2ncnn12 (stereo not given),7.92% (inactive)
3,CCSc1nnc(N2C(=O)CC(c3ccsc3)C3=C2CC(C)(C)CC3=O)s1 (stereo not given),2.55% (inactive)
4,Cc1ccnc2c(N3C(=O)C4C5C=CC(C5)C4(C)C3=O)cccc12 (stereo not given),-20.2% (inactive)
5,CCN(CC)C(=O)c1ccc(CS(=O)(=O)c2ccc(OC)cc2)o1,-6.54% (inactive)
6,CCCCCn1c(=O)[nH]c2cc(C(=O)NCCCN3CCCCC3)ccc2c1=O,-6.6% (inactive)
7,CC(C)c1nccn1S(=O)(=O)c1cc(Cl)ccc1Cl,-4.57% (inactive)
8,CCOC(=O)N1CCC(NC(=O)C2CCCN(C(=O)c3cc4sccc4n3C)C2)CC1 (stereo not given),-18% (inactive)
9,CCCCNC(=O)Cn1c(=O)n(C)c2ccccc21,-9.7% (inactive)
10,Cc1c(C#N)c2ccccc2n1CC(=O)N1CCc2ccccc2C1,-1.57% (inactive)
11,O=C(COc1ccc2ccccc2c1)N1CCCC1,-2.41% (inactive)
12,CCC(=O)N1CCN(c2nc(-c3ccccc3)c3c(c2C#N)CCCC3)CC1,-2.54% (inactive)
13,CC1(C)CC(=O)c2cnc(NC(=O)Cc3ccc(Cl)cc3)nc2C1,-5.41% (inactive)
14,CCOCCOc1nc2c(c(=O)n(C)c(=O)n2C)n1Cc1ccc(C)cc1,3.97% (inactive)
15,CCN(C(=O)c1cc(Cl)ccc1OC)c1ccccc1,-16.1% (inactive)
16,Cc1cccc(-n2ncc3c(N(CCO)CCO)ncnc32)c1,-0.18% (inactive)
17,N#CCCN1CCN(S(=O)(=O)c2ccc(S(=O)(=O)NC3CCCCC3)cc2)CC1,-1.9% (inactive)
18,Cc1c(C)c2ccc(OC3CCCCC3=O)cc2oc1=O (stereo not given),-16.6% (inactive)
19,COc1ccc(-n2c(Cc3cccn3C)nnc2SCC(=O)Nc2ccc(Cl)cc2)cc1,4.53% (inactive)
20,Cc1cc(C(N)=O)c2cc(Br)ccc2n1,-1.99% (inactive)

# Test: S. cerevisiae growth inhibition in restrictive medium, OD615, pilot screen, restrictive growth control, yeast lifespan reduction project (AID 706;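 active = growth inhibition above a set limit, 3 SD over mean compound inhibition, in both replicates, cut at about 43% in these data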;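 also: modified DeaD lifespan yeast strain shifted to restrictive glucose medium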)
# Details: OD615, 48 h, at 10 µM, hits give high values
# Procedure, shortened: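 System: modified S. cerevisiae. Buffer or medium: CSMM-D glucose medium. Incubation: 4 h pre-growth plus 48 h compound exposure, 30 °C. Detection: absorbance (optical density) measured at 615 nm.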
row,Compound,growth inhibition
1,CCOc1ccc(N2CC(C(=O)Nc3ccccc3OC)CC2=O)cc1 (stereo not given),-1.77% (inactive)
2,O=C(Cn1ncc2c1-c1ccccc1OC2)N1CCN(c2ccccn2)CC1,-14.6% (inactive)
3,CC1CN(c2c3c(nc4ncnn24)CCCC3)CC(C)O1 (stereo not given),-4.12% (inactive)
4,CCOC(=O)C(CC)n1nc(C)n2c(cc3sccc32)c1=O (stereo not given),1.69% (inactive)
5,CCOC(=O)CN(C(=O)c1ccccc1)c1ccccc1C,6.67% (inactive)
6,Cc1ccc(-n2ncc3c(N4CCCC(C)C4)ncnc32)c(C)c1 (stereo not given),10% (inactive)
7,CCN1CCN(C(c2cccs2)C(C)NC(=O)c2ccccc2)CC1 (stereo not given),1.4% (inactive)
8,CC1=C(C(=O)Nc2ccc(F)cc2)C(c2cccc(C)c2)n2nc(CCCO)nc2N1 (stereo not given),-3% (inactive)
9,Cc1ccc(-c2noc(CN3C(C)CCCC3C)n2)cc1 (stereo not given),4.79% (inactive)
10,CC1CCN(C(=O)CSc2nnc(Cc3cc(=O)[nH]c(=O)[nH]3)n2-c2ccc(Cl)cc2)CC1,-15.4% (inactive)
11,Cc1ccccc1-c1nc(CN2CCC(C(=O)N3CCC(C(N)=O)CC3)CC2)c(C)o1,3.29% (inactive)
12,COc1ccc(C(=O)c2ccc(OC)c(N)c2)cc1N,-17.8% (inactive)
13,O=C(CC1(O)C(=O)Nc2ccccc21)c1ccc2c(c1)OCO2 (stereo not given),-21.3% (inactive)
14,CCOC(=O)c1[nH]c(C)c(C(=O)NC)c1C,-10.2% (inactive)
15,CN(C1CCCCC1)S(=O)(=O)c1ccc(S(=O)(=O)N2CCN(CCC#N)CC2)cc1,-3.55% (inactive)
16,CC1CCCCC1NC(=O)Cn1ncc2ccccc21 (stereo not given),-9.67% (inactive)
17,CCOC(=O)Cn1c(CCC(=O)O)ccc1-c1ccc(F)cc1,-2.42% (inactive)
18,CCCc1cc(C(=O)Nc2ccc(C(C)=O)cc2)no1,-1.09% (inactive)
19,CCOC(=O)CN1C(=O)C(=O)c2cccc(C)c21,-4.38% (inactive)
20,CCOc1ccc(NC(=O)C(C)Sc2nnc(C)n2C)cc1 (stereo not given),3.31% (inactive)

row,Compound,growth inhibition
1,COc1cccc(CNC(=O)Cn2c(=O)oc3ccccc32)c1OC,-12.4% (inactive)
2,Oc1c(C(c2ccccc2)N2CCc3ccccc3C2)sc2ncnn12 (stereo not given),8.2% (inactive)
3,CCSc1nnc(N2C(=O)CC(c3ccsc3)C3=C2CC(C)(C)CC3=O)s1 (stereo not given),0.01% (inactive)
4,Cc1ccnc2c(N3C(=O)C4C5C=CC(C5)C4(C)C3=O)cccc12 (stereo not given),-11.7% (inactive)
5,CCN(CC)C(=O)c1ccc(CS(=O)(=O)c2ccc(OC)cc2)o1,-7.93% (inactive)
6,CCCCCn1c(=O)[nH]c2cc(C(=O)NCCCN3CCCCC3)ccc2c1=O,6.35% (inactive)
7,CC(C)c1nccn1S(=O)(=O)c1cc(Cl)ccc1Cl,-1% (inactive)
8,CCOC(=O)N1CCC(NC(=O)C2CCCN(C(=O)c3cc4sccc4n3C)C2)CC1 (stereo not given),-12.6% (inactive)
9,CCCCNC(=O)Cn1c(=O)n(C)c2ccccc21,-4.06% (inactive)
10,Cc1c(C#N)c2ccccc2n1CC(=O)N1CCc2ccccc2C1,-2.33% (inactive)
11,O=C(COc1ccc2ccccc2c1)N1CCCC1,-2.41% (inactive)
12,CCC(=O)N1CCN(c2nc(-c3ccccc3)c3c(c2C#N)CCCC3)CC1,-4.34% (inactive)
13,CC1(C)CC(=O)c2cnc(NC(=O)Cc3ccc(Cl)cc3)nc2C1,-16.6% (inactive)
14,CCOCCOc1nc2c(c(=O)n(C)c(=O)n2C)n1Cc1ccc(C)cc1,-4.73% (inactive)
15,CCN(C(=O)c1cc(Cl)ccc1OC)c1ccccc1,-19.6% (inactive)
16,Cc1cccc(-n2ncc3c(N(CCO)CCO)ncnc32)c1,0.945% (inactive)
17,N#CCCN1CCN(S(=O)(=O)c2ccc(S(=O)(=O)NC3CCCCC3)cc2)CC1,-5.03% (inactive)
18,Cc1c(C)c2ccc(OC3CCCCC3=O)cc2oc1=O (stereo not given),-7.25% (inactive)
19,COc1ccc(-n2c(Cc3cccn3C)nnc2SCC(=O)Nc2ccc(Cl)cc2)cc1,8.94% (inactive)
20,Cc1cc(C(N)=O)c2cc(Br)ccc2n1,-7.49% (inactive)
